In test [1] the target is GABA-A receptor; anion channel. Briefly: In vitro binding affinity to the Gamma-aminobutyric acid A receptor complex in absence of GABA in rat cerebellum tissue. Type of test: tissue-based.
The target of test [2] is GABA-A receptor; anion channel. In words: In vitro binding affinity to the Gamma-aminobutyric acid A receptor complex in presence of GABA in rat cerebellum tissue. Type of test: tissue-based.
Test [3] concerns the target T1, GABA-A receptor; anion channel (Rattus norvegicus) (UniProt O09028+P15431+P18506+P18508+P19969+P20236+P23574+P23576+P28471+P28473+P30191+P62813+P63079+P63138+Q91ZM7+Q9ES14). In words: Ratio of IC50 in the presence and absence of GABA. Type of test: functional.
For test [4], the system named is Mus musculus. Briefly: In vivo Horizontal screen test for motor impairment by the compound at the mentioned dose of 30, i.p. (mg/kg); out of 6 tested animals. Format: functional. In a few lines: (§1)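 Mice were dosed orally or ip (vehicle 10 mL/kg). At 1 h, just before PTZ, each was placed on an inverted horizontal screen and scored pass/fail for climbing to the top side within 1 min. Result given as number passed/number tested.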

Test [5] addresses T1, GABA-A receptor; anion channel (Rattus norvegicus). In words: Relative binding to GABA-A receptor in the presence and absence of GABA. Format: functional.
In test [6] the test system is Mus musculus. Briefly: In vivo suppression of pentylenetetrazole-induced convulsions by the compound at the mentioned dose of, 30, i.p. (mg/kg); out of 6 tested animals. Format: functional. The method in brief:
(§2)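 Mice received compound or vehicle (10 mL/kg) po or ip. After 1 h they got pentylenetetrazole 85 mg/kg sc. They were housed individually and observed 30 min for clonic convulsions (present/absent). Result given as number convulsed/number tested.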

The test system of test [7] is Mus musculus. In words: In vivo suppression of pentylenetetrazole-induced convulsions by the compound at the mentioned dose of, 10, i.p. (mg/kg); out of 6 tested animals. Format: functional. The method in brief:
(§3)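 Mice were dosed ip with compound or vehicle (10 mL/kg). Pentylenetetrazole 85 mg/kg sc was given 1 h later. Mice were housed individually and watched for 30 min for clonic convulsions, scored present or absent. Results are reported as number convulsed over number tested.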

Test [8] has as its system Mus musculus. Briefly: In vivo Horizontal screen test for motor impairment by the compound at the mentioned dose of 10, i.p. (mg/kg); out of 6 tested animals. Format: functional. The method in brief: (§4)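 Mice were dosed ip with compound or vehicle (10 mL/kg). After 1 h, just before sc pentylenetetrazole, they were placed on an inverted horizontal screen. Passing meant climbing to the top side within 1 min. Results are reported as number passed over number tested.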

Test [9] concerns Mus musculus. In words: In vivo Horizontal screen test for motor impairment by the compound at the mentioned dose of 100, i.p. ( mg/kg); out of 6 tested animals. Type of test: functional. In a few lines:
as §4

The subject of test [10] is Mus musculus. Briefly: In vivo suppression of pentylenetetrazole-induced convulsions by the compound at the mentioned dose of, 100, i.p. ( mg/kg); out of 6 tested animals. Type of test: functional. The method in brief:
as §3

Test [11] has as its system Mus musculus. In words: In vivo Horizontal screen test for motor impairment by the compound at the mentioned dose of 1, i.p. ( mg/kg); out of 6 tested animals. Type of test: functional. In a few lines: as §4
Test [12] relates to Mus musculus. Briefly: In vivo suppression of pentylenetetrazole-induced convulsions by the compound at the mentioned dose of, 1, i.p. ( mg/kg); out of 6 tested animals. Type of test: functional. The method in brief:
as §3

The test system of test [13] is Mus musculus. Briefly: In vivo suppression of pentylenetetrazole-induced convulsions by the compound at the mentioned dose of, 30, p.o. (mg/kg); out of 12 tested animals. Format: functional. In a few lines:
as §2

Test [14] has as its system Mus musculus. Briefly: In vivo suppression of pentylenetetrazole-induced convulsions by the compound at the mentioned dose of, 30, i.p. (mg/kg); out of 11 tested animals. Type of test: functional. The method in brief:
as §2

For test [15], the system named is Mus musculus. Briefly: In vivo suppression of pentylenetetrazole-induced convulsions by the compound at the mentioned dose of, 10, i.p. (mg/kg); out of 12 tested animals. Format: functional. In a few lines:
as §2

Test [16] relates to Mus musculus. In words: In vivo Horizontal screen test for motor impairment by the compound at the mentioned dose of 30, i.p. (mg/kg); out of 11 tested animals. Format: functional. The method in brief: as §1
Test [17] has as its system Mus musculus. In words: In vivo Horizontal screen test for motor impairment by the compound at the mentioned dose of 30, p.o. (mg/kg); out of 12 tested animals. Format: functional. In a few lines: as §1
Test [18] has as its system Mus musculus. Briefly: In vivo Horizontal screen test for motor impairment by the compound at the mentioned dose of 10, i.p. (mg/kg); out of 12 tested animals. Type of test: functional. The method in brief: as §1
Test [19] deals with Mus musculus. In words: In vivo Horizontal screen test for motor impairment by the compound at the mentioned dose of 1, i.p. ( mg/kg); out of 12 tested animals. Format: functional. In a few lines: as §1
In test [20] the test system is Mus musculus. In words: In vivo suppression of pentylenetetrazole-induced convulsions by the compound at the mentioned dose of, 1, i.p. ( mg/kg); out of 12 tested animals. Format: functional. The method in brief: as §2

Experimental findings from ChEMBL document CHEMBL1132258, “gamma-Aminobutyrate-A receptor modulation by 3-aryl-1-(arylsulfonyl)- 1,4,5,6-tetrahydropyridazines” (J Med Chem, 1999) are described below.

The structures appear in SMILES notation. Where only a bound is given, the exact number is not on record here.

As to `COc1ccc(C2=NN(P(=O)(OC)c3ccccc3)CCC2)cc1` (configuration not stated), the values for the 50% inhibitory concentration (IC50) in test [1] and in test [2] were > 11 µM and 6.4 µM, respectively. Further, the GS in test [3] came to 1.7.
For `C[C@]12CC[C@@H](O)C[C@@H]1CC[C@@H]1[C@@H]2CC[C@]2(C)[C@@H](C(=O)CO)CC[C@@H]12`, in that order: 3.05 µM, 0.09 µM and 33.9.
In the case of `CCCCc1ccc(S(=O)(=O)N2CCCC(c3ccc(C(C)C)cc3)=N2)cc1`, in test [2], the 50% inhibitory concentration (IC50) is 10 µM.
As to `CCCCc1ccc(S(=O)(=O)N2CCCC(c3ccc(CC)cc3)=N2)cc1`, the IC50 turned out to be 3.77 µM in test [1] and 1.8 µM in [2]. For the same compound, the GS in test [3] was 2.1.
Taken in the same sequence, the figures for `COP(=O)(c1ccccc1)N1CCCC(c2ccc(Cl)c(C(F)(F)F)c2)=N1` (configuration not stated) were 8.3 µM, 6.6 µM and 1.3.
Turning to `CC(C)Cc1ccc(C2=NN(S(=O)(=O)c3ccc(I)cc3)CCC2)cc1`, the IC50 in test [1] and in test [2] was > 11 µM throughout.
With `COP(=O)(c1ccccc1)N1CCCC(c2ccccc2)=N1` (configuration not stated), the IC50 in test [2] is > 11 µM.
Regarding `O=P(OC1CCCC1)(c1ccccc1)N1CCCC(c2ccc(Cl)c(Cl)c2)=N1` (configuration not stated), the GS in test [3] is 32.6.
With `CCCCc1ccc(C2=NN(S(=O)(=O)c3ccc(I)cc3)CCC2)cc1`, the Horizontal screen in the test on Mus musculus [4] stood at 3 number passed. Also, the values for the IC50 in [1] and in test [2] were 10 µM and 0.77 µM, respectively. In addition, in test [5], the GABA shift turned out to be 13.7. For the same compound, the Induced convulsion in the test with Mus musculus [6] came out at 6 number convulsed.
For the compound `CCCCc1ccc(C2=NN(P(=O)(OCC)c3ccccc3)CCC2)cc1` (configuration not stated), the half-maximal inhibitory concentration (IC50) is 1.12 µM in test [1] and 0.73 µM in [2]. This compound had an Induced convulsion with Mus musculus [7] of 5 number convulsed. The Horizontal screen in the test with Mus musculus [8] is 5 number passed. In addition, the GS in test [3] came out at 1.5.
In turn, `CC(C)OP(=O)(c1ccccc1)N1CCCC(c2ccc(Cl)c(Cl)c2)=N1` (configuration not stated) came in with a Horizontal screen with Mus musculus [9] of 0 number passed. Further, the IC50 in [1] was found to be 10 µM; in test [2], 1.4 µM. In addition, the GS in test [3] was determined as 7.1. In the test with Mus musculus [10], this compound yielded an Induced convulsion of 4 number convulsed.
On to `CCOP(=O)(c1ccccc1)N1CCCC(c2ccc(Cl)c(C(F)(F)F)c2)=N1` (configuration not stated), for which the IC50 in test [1] stood at 5.4 µM; in test [2], 1.1 µM. In addition, the GS in [3] came out at 4.9.
In the case of `CCCCCCc1ccc(C2=NN(S(=O)(=O)c3ccc(I)cc3)CCC2)cc1`, the IC50 in test [1] and in test [2] was > 11 µM each time.
Take `CCCCc1ccc(C2=NN(P(=O)(OC)c3ccccc3)CCC2)cc1` (configuration not stated): the IC50 is 2 µM in test [1] and 0.5 µM in test [2]. Moreover, in test [3], the GS worked out at 4.
For `CCOP(=O)(c1ccccc1)N1CCCC(c2ccc(F)cc2)=N1` (configuration not stated), in that order: > 11 µM, 10 µM and 1.1.
In the case of `CCOP(=O)(c1ccccc1)N1CCCC(c2ccc(Cl)c(Cl)c2)=N1` (configuration not stated), the Horizontal screen in the test with Mus musculus [11] and in the test on Mus musculus [8] was 5 number passed each time. Moreover, the results for the half-maximal inhibitory concentration (IC50) in [1] and in test [2] were 1.39 µM and 1.05 µM, respectively. Further, the Induced convulsion with Mus musculus [12] and with Mus musculus [7] was 6 number convulsed each time. For the same compound, the GS in test [3] was 1.3.
Take `CCCCc1ccc(C2=NN(S(=O)(=O)c3ccc(CCCC)cc3)CCC2)cc1`: the Induced convulsion turned out to be 12 number convulsed with Mus musculus [13], 10 number convulsed in the test on Mus musculus [14], 8 number convulsed in the test on Mus musculus [15] and 9 number convulsed with Mus musculus [20]. The IC50 was > 11 µM in test [1] and 0.21 µM in test [2]. For the same compound, the Horizontal screen in the test with Mus musculus [16] is 10 number passed; in the test on Mus musculus [17], 12 number passed; in the test with Mus musculus [18] it was 12 number passed; in the test with Mus musculus [19], 11 number passed. In test [3], the GS came out at 52.4.
As for `CCCCc1ccc(C2=NN(S(=O)(=O)c3ccc(Cl)cc3)CCC2)cc1`, the IC50 in test [1] and in test [2] was > 11 µM in each case.
Turning to `CCc1ccc(C2=NN(S(=O)(=O)c3ccc(I)cc3)CCC2)cc1`, the figures for the half-inhibitory concentration (IC50) in test [1] and in [2] were 10 µM and 0.9 µM, respectively. Further, in [3], the GS came out at 11.1.
On to `CCCCc1ccc(C2=NN(S(=O)(=O)c3ccccc3)CCC2)cc1`, for which, in the test with Mus musculus [9], the Horizontal screen came out at 4 number passed. The half-inhibitory concentration (IC50) in test [1] was > 11 µM; in [2] it was 1.1 µM. Moreover, the GS in [3] came out at 10. Besides, the Induced convulsion in the test on Mus musculus [10] was determined as 5 number convulsed.
For `COP(=O)(c1ccccc1)N1CCCC(c2ccc(Br)cc2)=N1` (configuration not stated), the IC50 in [1] and in test [2] was > 11 µM throughout.
As to `CCCCc1ccc(C2=NN(S(=O)(=O)c3ccc(C)cc3)CCC2)cc1`, the concentration for half-maximal inhibition (IC50) in test [1] was > 11 µM; in test [2] it was 2.2 µM. The GS in [3] came to 5.
Taken in the same sequence, the figures for `CC(=O)[C@H]1CC[C@H]2[C@@H]3CC[C@H]4C[C@H](O)CC[C@]4(C)[C@H]3CC[C@]12C` [BREXANOLONE] were 2.61 µM, 0.08 µM and 32.6.
For `COP(=O)(c1ccccc1)N1CCCC(c2ccc(F)cc2)=N1` (configuration not stated), in that order: > 11 µM, 10 µM and 1.1.
In the case of `CC(C)c1ccc(C2=NN(S(=O)(=O)c3ccc(I)cc3)CCC2)cc1`, the concentration for half-maximal inhibition (IC50) in test [1] is > 11 µM; in test [2], 6.31 µM. Also, the GS in [3] came to 1.7.
As to `CCCCc1ccc(S(=O)(=O)N2CCCC(c3ccc(CC(C)C)cc3)=N2)cc1`, the concentration for half-maximal inhibition (IC50) in test [1] and in test [2] was > 11 µM throughout.
